Structures are written as SMILES. ≈ marks a conversion by molar mass, not a printed value. Calls of active or inactive are those of the source.

Data on 15 compounds can be found in ChEMBL document CHEMBL1138995, “Triaminotriazine DNA helicase inhibitors with antibacterial activity” (Bioorg Med Chem Lett, 2006).

For experiment [1], the system named is HeLa. Nature of the experiment: Cytotoxicity against HeLa cells by MTS assay at 25 uM measured as percentage survival. The class given is functional, Homo sapiens. Summed up:
(§1)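 HeLa cells were exposed to the compound at three concentrations (12.5, 25 and 50 µM). Viability was read by MTS assay and expressed as % survival.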

The target in the next experiment is T1, Replicative DNA helicase (Pseudomonas aeruginosa (strain ATCC 15692 / PAO1 / 1C / PRS 101 / LMG12228), UniProt Q9HUN3).
T1 sequence (Q9HUN3 whole entry): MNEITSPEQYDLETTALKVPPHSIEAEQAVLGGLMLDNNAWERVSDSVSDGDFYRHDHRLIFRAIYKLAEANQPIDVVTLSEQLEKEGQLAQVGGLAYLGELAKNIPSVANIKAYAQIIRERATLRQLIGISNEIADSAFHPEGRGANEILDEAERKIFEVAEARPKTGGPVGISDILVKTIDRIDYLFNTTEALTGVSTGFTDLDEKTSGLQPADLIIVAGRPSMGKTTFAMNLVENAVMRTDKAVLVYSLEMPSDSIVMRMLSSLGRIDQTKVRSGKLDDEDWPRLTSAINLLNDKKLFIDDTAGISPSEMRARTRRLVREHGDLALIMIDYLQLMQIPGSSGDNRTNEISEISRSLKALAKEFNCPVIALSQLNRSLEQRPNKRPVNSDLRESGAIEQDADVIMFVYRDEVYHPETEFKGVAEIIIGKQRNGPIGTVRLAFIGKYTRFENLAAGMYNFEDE
As to the kind of experiment: Inhibition of Pseudomonas aeruginosa DnaB helicase.

The next experiment concerns Escherichia coli. As to the kind of experiment: Antibacterial activity against tolC deficient Escherichia coli LBB925. The experiment is classed as functional. Summed up:
(§2)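 MIC by broth dilution following NCCLS standard M7-A4 for aerobically growing bacteria, reported in µg/mL. Strains were S. aureus RN4220, tolC-deficient hypersusceptible E. coli LBB925, and permeability-barrier-deficient P. aeruginosa Z61.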

Experiment [2] relates to Staphylococcus aureus. As to the kind of experiment: Antibacterial activity against Staphylococcus aureus infected in mouse at 0.2 mL. The experiment is classed as functional, organism-based.
Experiment [3] concerns HeLa. Nature of the experiment: Cytotoxicity against HeLa cells by MTS assay at 12.5 uM measured as percentage survival. The experiment is classed as functional, Homo sapiens. Summed up:
as §1
In general terms: Tetrazolium dyes change colour on reduction, which living cells bring about.

The test system of experiment [4] is HeLa. As to the kind of experiment: Cytotoxicity against HeLa cells by MTS assay at 50 uM measured as percentage survival. The experiment is classed as functional, Homo sapiens. Summed up:
as §1

Experiment [5] concerns Staphylococcus aureus. Nature of the experiment: Antibacterial activity against Staphylococcus aureus RN4220. The class given is functional. Summed up: as §2
The next experiment concerns Pseudomonas aeruginosa. As to the kind of experiment: Antibacterial activity against permeability barrier deficient Pseudomonas aeruginosa Z61. The experiment is classed as functional. Summed up:
as §2

As to `Clc1ccc(Nc2nc(NCCN3CCOCC3)nc(Nc3ccc(Cl)cc3)n2)cc1`, the Activity in the experiment with HeLa [1] was 90%; in the experiment on HeLa [3] it was 103%; with HeLa [4] it was 6%. On Replicative DNA helicase, this compound yielded an IC50 of 20 µM. In addition, the values for the MIC in the experiment with Escherichia coli, against Staphylococcus aureus [5] and with Pseudomonas aeruginosa were > 128 µg/mL, 4 µg/mL (≈ 8.69 µM) and > 128 µg/mL, respectively. Further, the result in the experiment with Staphylococcus aureus [2] was inactive.

Take `Clc1cccc(Nc2nc(Nc3cccc(Cl)c3)nc(Nc3cccc(Cl)c3)n2)c1`: the Activity in the experiment on HeLa [1] stood at 83%; with HeLa [3], 74%; in the experiment with HeLa [4], 64%. The compound further registered an IC50 against Replicative DNA helicase of 31 µM. In addition, the MIC against Escherichia coli, with Staphylococcus aureus [5] and with Pseudomonas aeruginosa was > 128 µg/mL throughout.

In the case of `COc1ccc(Nc2nc(NCCN3CCOCC3)nc(Nc3ccc(OC)cc3)n2)cc1`, on Replicative DNA helicase, the IC50 is > 100 µM.

Take `CC(=O)c1ccc(Nc2nc(Nc3ccc(Br)cc3)nc(Nc3ccc(Br)cc3)n2)cc1`: the IC50 against Replicative DNA helicase came to 6 µM. Further, the MIC with Escherichia coli, in the experiment with Staphylococcus aureus [5] and in the experiment with Pseudomonas aeruginosa was > 64 µg/mL throughout.

For `c1ccc(Nc2nc(NCCN3CCOCC3)nc(Nc3ccccc3)n2)cc1`, the IC50 against Replicative DNA helicase is > 100 µM.

As for `OCCN1CCN(c2nc(Nc3ccc(F)cc3)nc(Nc3ccc(F)cc3)n2)CC1`, the Activity with HeLa [1] stood at 104%; in the experiment on HeLa [3] it was 101%; in the experiment on HeLa [4], 51%. Inhibition against Replicative DNA helicase was half-maximal at 23 µM (IC50). In addition, the MIC against Escherichia coli is 32 µg/mL (≈ 74.9 µM); in the experiment on Staphylococcus aureus [5], 64 µg/mL (≈ 150 µM); against Pseudomonas aeruginosa, > 128 µg/mL.

With `Fc1ccc(Nc2nc(Nc3ccc(F)c(F)c3)nc(N3CCN(Cc4ccccc4)CC3)n2)cc1F`, the Activity was 99% in the experiment with HeLa [1], 96% in the experiment on HeLa [3] and 97% with HeLa [4]. In addition, on Replicative DNA helicase, the IC50 is 6 µM. Also, the MIC with Escherichia coli, in the experiment with Staphylococcus aureus [5] and in the experiment with Pseudomonas aeruginosa was > 128 µg/mL in each case.

Turning to `O=[N+]([O-])c1ccc(Nc2nc(NCCN3CCOCC3)nc(Nc3ccc(Cl)cc3)n2)cc1`, the Activity with HeLa [1] is on record as 19%; in the experiment on HeLa [3] it was 78%; in the experiment on HeLa [4], 10%. Moreover, at Replicative DNA helicase, half-maximal inhibition (IC50) required 5 µM. Moreover, the values for the MIC in the experiment on Escherichia coli, against Staphylococcus aureus [5] and with Pseudomonas aeruginosa were > 128 µg/mL, 4 µg/mL (≈ 8.49 µM) and > 128 µg/mL, respectively. Also, the result in the experiment on Staphylococcus aureus [2] was inactive.

As to `CC(C)CN1CCN(c2nc(Nc3ccc(F)c(F)c3)nc(Nc3ccc(F)c(F)c3)n2)CC1`, the Activity with HeLa [1] turned out to be 99%; in the experiment on HeLa [3], 99%; in the experiment on HeLa [4], 86%. The same compound yielded an IC50 on Replicative DNA helicase of 5 µM. The results for the MIC with Escherichia coli, in the experiment with Staphylococcus aureus [5] and with Pseudomonas aeruginosa were > 128 µg/mL, 4 µg/mL (≈ 8.41 µM) and > 128 µg/mL, respectively.

With `OCCN1CCN(c2nc(Nc3ccc(F)c(F)c3)nc(Nc3ccc(F)c(F)c3)n2)CC1`, the Activity with HeLa [1] amounted to 91%; in the experiment with HeLa [3], 80%; in the experiment with HeLa [4], 47%. This compound also yielded an IC50 against Replicative DNA helicase of 18 µM. The MIC against Escherichia coli is 16 µg/mL (≈ 34.5 µM); in the experiment with Staphylococcus aureus [5] it was 16 µg/mL (≈ 34.5 µM); against Pseudomonas aeruginosa, > 128 µg/mL.

As to `Fc1ccc(Nc2nc(Nc3ccc(F)c(F)c3)nc(N3CCN(CCOc4ccccc4)CC3)n2)cc1F`, the Activity worked out at 100% in the experiment with HeLa [1], 97% in the experiment on HeLa [3] and 99% with HeLa [4]. In addition, the IC50 against Replicative DNA helicase came to 5 µM. Also, the MIC against Escherichia coli, with Staphylococcus aureus [5] and against Pseudomonas aeruginosa was > 128 µg/mL throughout.

Regarding `CN1CCN(c2nc(Nc3ccc(F)cc3)nc(Nc3ccc(F)cc3)n2)CC1`, the Activity was 64% in the experiment with HeLa [1], 100% in the experiment with HeLa [3] and 11% with HeLa [4]. Besides, the midpoint of inhibition against Replicative DNA helicase, the IC50, lay at 22 µM. The MIC in the experiment on Escherichia coli is 16 µg/mL (≈ 40.3 µM); in the experiment on Staphylococcus aureus [5], 32 µg/mL (≈ 80.5 µM); against Pseudomonas aeruginosa, > 128 µg/mL.

`Fc1ccc(Nc2nc(NCCN3CCOCC3)nc(Nc3ccc(F)c(F)c3)n2)cc1F`: the results for the Activity in the experiment with HeLa [1], in the experiment with HeLa [3] and in the experiment with HeLa [4] were 91%, 101% and 47%, respectively. The same compound displayed an IC50 at Replicative DNA helicase of 19 µM. Also, the MIC in the experiment on Escherichia coli was 16 µg/mL (≈ 34.5 µM); against Staphylococcus aureus [5], 16 µg/mL (≈ 34.5 µM); against Pseudomonas aeruginosa it was > 128 µg/mL.

For `Clc1ccc(Nc2nc(NCCN3CCOCC3)nc(Nc3ccccc3)n2)cc1`, the Activity in the experiment on HeLa [1] was 74%; with HeLa [3], 98%; in the experiment on HeLa [4], 14%. Moreover, at Replicative DNA helicase, the midpoint of inhibition, the IC50, lay at 65 µM. Also, the values for the MIC in the experiment on Escherichia coli, with Staphylococcus aureus [5] and in the experiment on Pseudomonas aeruginosa were 16 µg/mL (≈ 37.6 µM), 64 µg/mL (≈ 150 µM) and > 128 µg/mL, respectively.

On to `Fc1ccc(Nc2nc(NCCN3CCOCC3)nc(Nc3ccc(F)cc3)n2)cc1`, for which the IC50 against Replicative DNA helicase was > 100 µM.

In general, IC50 refers to the point on the concentration scale where inhibition reaches its midpoint. By MIC is commonly meant the smallest concentration in the dilution series that meets the test's criterion for growth inhibition.
